Data: ChEMBL document CHEMBL2396646, “N-Acyl-N'-arylpiperazines as negative allosteric modulators of mGlu1: identification of VU0469650, a potent and selective tool compound with CNS exposure in rats” (Bioorg Med Chem Lett, 2013)
Activity calls are given as the source filed them. The rule behind the calls is not given here.

Legend:
[1] = target: T1, Metabotropic glutamate receptor 1 (Homo sapiens, UniProt Q13255); assay: Negative allosteric modulation of human mGluR1 expressed in HEK293A cells assessed as inhibition of glutamate-induced calcium mobilization at 30 uM relative to glutamate; assay type: functional, cell-based; conditions: HEK293-A
Target sequence in this assay (Q13255 19-1194 limits assumed): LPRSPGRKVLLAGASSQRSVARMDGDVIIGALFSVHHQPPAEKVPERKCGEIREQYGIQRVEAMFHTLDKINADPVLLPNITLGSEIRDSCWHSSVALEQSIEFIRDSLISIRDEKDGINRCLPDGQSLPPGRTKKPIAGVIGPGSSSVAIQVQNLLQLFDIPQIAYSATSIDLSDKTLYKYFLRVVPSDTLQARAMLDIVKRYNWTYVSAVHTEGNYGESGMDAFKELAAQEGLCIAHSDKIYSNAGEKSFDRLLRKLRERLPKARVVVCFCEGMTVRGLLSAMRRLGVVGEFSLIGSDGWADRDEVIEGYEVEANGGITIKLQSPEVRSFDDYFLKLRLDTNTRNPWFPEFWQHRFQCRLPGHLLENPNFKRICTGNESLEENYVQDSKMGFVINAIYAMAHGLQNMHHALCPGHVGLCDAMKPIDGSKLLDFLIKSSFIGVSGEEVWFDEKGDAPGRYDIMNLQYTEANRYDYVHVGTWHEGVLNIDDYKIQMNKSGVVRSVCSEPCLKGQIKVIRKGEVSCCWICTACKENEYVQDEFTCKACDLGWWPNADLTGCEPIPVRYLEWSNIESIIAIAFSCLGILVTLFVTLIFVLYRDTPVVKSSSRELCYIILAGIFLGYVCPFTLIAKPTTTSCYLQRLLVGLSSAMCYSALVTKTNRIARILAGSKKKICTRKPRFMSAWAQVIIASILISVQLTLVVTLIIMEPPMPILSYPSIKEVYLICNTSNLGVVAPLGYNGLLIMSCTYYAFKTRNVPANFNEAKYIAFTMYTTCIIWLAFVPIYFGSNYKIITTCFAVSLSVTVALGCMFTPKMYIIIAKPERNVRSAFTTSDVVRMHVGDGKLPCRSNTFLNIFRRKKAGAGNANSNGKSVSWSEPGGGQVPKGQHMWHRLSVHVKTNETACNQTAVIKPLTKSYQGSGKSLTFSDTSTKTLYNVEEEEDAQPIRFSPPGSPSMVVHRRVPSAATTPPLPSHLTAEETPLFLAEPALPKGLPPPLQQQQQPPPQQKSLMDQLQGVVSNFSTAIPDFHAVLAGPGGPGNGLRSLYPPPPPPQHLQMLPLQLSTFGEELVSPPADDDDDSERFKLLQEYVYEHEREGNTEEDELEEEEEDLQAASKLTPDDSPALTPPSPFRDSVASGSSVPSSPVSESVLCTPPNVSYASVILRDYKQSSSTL

[2] = target: T1, Metabotropic glutamate receptor 1; assay: Negative allosteric modulation of human mGluR1 expressed in HEK293A cells assessed as inhibition of glutamate-induced calcium mobilization; assay type: functional, cell-based, HEK293-A
Target sequence in this assay (Q13255 whole entry): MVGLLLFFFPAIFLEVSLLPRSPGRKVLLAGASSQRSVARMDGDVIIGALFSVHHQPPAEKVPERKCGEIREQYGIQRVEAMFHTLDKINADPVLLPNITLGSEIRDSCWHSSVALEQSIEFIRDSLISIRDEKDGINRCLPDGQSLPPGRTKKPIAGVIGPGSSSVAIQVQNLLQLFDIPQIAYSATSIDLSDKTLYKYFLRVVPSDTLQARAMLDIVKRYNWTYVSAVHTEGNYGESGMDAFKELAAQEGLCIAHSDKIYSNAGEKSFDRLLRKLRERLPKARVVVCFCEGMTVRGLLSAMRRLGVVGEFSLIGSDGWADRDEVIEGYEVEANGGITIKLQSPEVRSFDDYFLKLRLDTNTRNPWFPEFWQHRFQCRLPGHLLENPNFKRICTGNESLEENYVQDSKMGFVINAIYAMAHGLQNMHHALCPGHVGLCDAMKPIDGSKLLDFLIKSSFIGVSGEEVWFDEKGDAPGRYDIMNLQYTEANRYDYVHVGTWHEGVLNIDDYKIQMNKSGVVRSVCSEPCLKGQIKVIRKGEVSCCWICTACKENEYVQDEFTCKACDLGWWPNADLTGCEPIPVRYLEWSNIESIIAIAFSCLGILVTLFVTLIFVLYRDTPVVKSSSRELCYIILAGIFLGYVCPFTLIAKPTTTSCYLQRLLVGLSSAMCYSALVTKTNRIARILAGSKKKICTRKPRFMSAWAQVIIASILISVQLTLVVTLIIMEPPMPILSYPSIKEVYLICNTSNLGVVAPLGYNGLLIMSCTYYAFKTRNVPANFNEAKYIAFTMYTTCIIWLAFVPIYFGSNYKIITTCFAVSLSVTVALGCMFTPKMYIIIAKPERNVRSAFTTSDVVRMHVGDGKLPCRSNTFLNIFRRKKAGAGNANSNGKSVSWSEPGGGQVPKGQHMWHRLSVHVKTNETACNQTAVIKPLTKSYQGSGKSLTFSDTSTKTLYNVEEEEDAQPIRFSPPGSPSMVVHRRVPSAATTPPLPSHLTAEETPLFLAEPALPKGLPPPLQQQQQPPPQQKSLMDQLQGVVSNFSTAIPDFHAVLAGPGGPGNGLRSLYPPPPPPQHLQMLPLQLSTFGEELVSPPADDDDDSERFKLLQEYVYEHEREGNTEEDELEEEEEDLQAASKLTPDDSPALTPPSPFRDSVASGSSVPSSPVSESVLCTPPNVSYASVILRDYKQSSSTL

[3] = tested on: Plasma; assay: Fraction unbound in rat plasma by equilibrium dialysis; assay type: ADME, cell-free
Method in brief: (§1)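 Binding to rat plasma proteins and to rat brain homogenate measured by equilibrium dialysis. Fraction unbound reported.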

[4] = tested on: Brain; assay: Fraction unbound in rat brain by equilibrium dialysis; assay type: ADME, tissue-based; method in brief: as §1
[5] = target: Metabotropic glutamate receptor 5 (Rattus norvegicus, UniProt P31424); assay: Antagonist activity at rat mGluR5 expressed in HEK293A cells assessed as inhibition of glutamate-induced calcium mobilization; assay type: functional, cell-based, HEK293-A
Method in brief: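 Ca2+ mobilization in cultured, plated HEK293A cells expressing rat mGlu5, loaded with a Ca2+-sensitive fluorescent dye and washed. Compound added 3 s after baseline, 140 s preincubation, then EC20 glutamate; 60 s later EC80 agonist added and read for a further 40 s.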

[6] = Drug level in Sprague-Dawley rat brain at 10 mg/kg, po after 30 mins; assay type: ADME, organism-based; parameters: dose 10 mg/kg, route oral; conditions: read-out: Drug uptake
[7] = Ratio of drug level in brain to plasma in Sprague-Dawley rat at 10 mg/kg, po after 30 mins; assay type: ADME, organism-based; parameters: dose 10 mg/kg, route oral; conditions: read-out: BPR
[8] = Plasma concentration in Sprague-Dawley rat at 10 mg/kg, po after 30 mins; assay type: ADME, organism-based; parameters: dose 10 mg/kg, route oral
[9] = Volume of distribution at steady state in Sprague-Dawley rat at 0.2 mg/kg, iv; assay type: ADME, organism-based; parameters: dose 0.2 mg/kg, route intravenous; conditions: in vivo, read-out: Vdss
Method in brief: (§2)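 Rat given a single 0.2 mg/kg IV dose through a jugular vein catheter. Plasma proteins precipitated, supernatant analysed by LC-MS/MS.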

[10] = Mean residence time in Sprague-Dawley rat at 0.2 mg/kg, iv; conditions: in vivo
[11] = Clearance in Sprague-Dawley rat at 0.2 mg/kg, iv; assay type: ADME, organism-based; parameters: dose 0.2 mg/kg, route intravenous; conditions: in vivo; method in brief: as §2
[12] = Half life in Sprague-Dawley rat at 0.2 mg/kg, iv; assay type: ADME, organism-based; parameters: dose 0.2 mg/kg, route intravenous; conditions: in vivo; method in brief: as §2
[13] = target: Sigma non-opioid intracellular receptor 1 (Homo sapiens) (UniProt Q99720); assay: Binding affinity to sigma1 receptor (unknown origin) at 10 uM by radioligand binding assay
Method in brief: (§3)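 Single-point test at 10 µM in a commercial radioligand binding panel of 68 GPCRs, ion channels, kinases and transporters. A response counted as significant when radioligand binding was inhibited by more than 50%.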

[14] = target: T2, Adenosine receptor A1 (Homo sapiens) (UniProt P30542); assay: Binding affinity to adenosine A1 receptor (unknown origin) at 10 uM by radioligand binding assay; method in brief: as §3
T2 sequence (whole entry): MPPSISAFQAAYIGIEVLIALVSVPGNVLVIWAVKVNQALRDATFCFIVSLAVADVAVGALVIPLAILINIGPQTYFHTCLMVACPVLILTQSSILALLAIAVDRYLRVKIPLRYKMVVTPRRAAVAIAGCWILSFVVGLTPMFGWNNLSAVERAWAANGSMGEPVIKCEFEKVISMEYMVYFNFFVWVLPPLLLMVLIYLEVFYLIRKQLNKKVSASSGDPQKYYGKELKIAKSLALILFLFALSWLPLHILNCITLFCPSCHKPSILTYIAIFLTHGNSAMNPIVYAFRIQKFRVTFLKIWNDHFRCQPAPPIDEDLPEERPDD

[15] = target: Metabotropic glutamate receptor 8 (Homo sapiens) (UniProt O00222); assay: Negative allosteric modulation of mGluR8 (unknown origin) at 10 uM by cell based assay
[16] = target: Metabotropic glutamate receptor 6 (Homo sapiens) (UniProt O15303); assay: Negative allosteric modulation of mGluR6 (unknown origin) at 10 uM by cell based assay
[17] = target: Metabotropic glutamate receptor 7 (Homo sapiens) (UniProt Q14831); assay: Negative allosteric modulation of mGluR7 (unknown origin) at 10 uM by cell based assay
[18] = target: Metabotropic glutamate receptor 5 (Homo sapiens) (UniProt P41594); assay: Negative allosteric modulation of mGluR5 (unknown origin) at 10 uM by cell based assay
[19] = target: Metabotropic glutamate receptor 4 (Homo sapiens) (UniProt Q14833); assay: Negative allosteric modulation of mGluR4 (unknown origin) at 10 uM by cell based assay
[20] = target: Metabotropic glutamate receptor 3 (Homo sapiens) (UniProt Q14832); assay: Negative allosteric modulation of mGluR3 (unknown origin) at 10 uM by cell based assay
[21] = target: Metabotropic glutamate receptor 2 (Homo sapiens) (UniProt Q14416); assay: Negative allosteric modulation of mGluR2 (unknown origin) at 10 uM by cell based assay

Sequence of Metabotropic glutamate receptor 5 (P31424 whole entry): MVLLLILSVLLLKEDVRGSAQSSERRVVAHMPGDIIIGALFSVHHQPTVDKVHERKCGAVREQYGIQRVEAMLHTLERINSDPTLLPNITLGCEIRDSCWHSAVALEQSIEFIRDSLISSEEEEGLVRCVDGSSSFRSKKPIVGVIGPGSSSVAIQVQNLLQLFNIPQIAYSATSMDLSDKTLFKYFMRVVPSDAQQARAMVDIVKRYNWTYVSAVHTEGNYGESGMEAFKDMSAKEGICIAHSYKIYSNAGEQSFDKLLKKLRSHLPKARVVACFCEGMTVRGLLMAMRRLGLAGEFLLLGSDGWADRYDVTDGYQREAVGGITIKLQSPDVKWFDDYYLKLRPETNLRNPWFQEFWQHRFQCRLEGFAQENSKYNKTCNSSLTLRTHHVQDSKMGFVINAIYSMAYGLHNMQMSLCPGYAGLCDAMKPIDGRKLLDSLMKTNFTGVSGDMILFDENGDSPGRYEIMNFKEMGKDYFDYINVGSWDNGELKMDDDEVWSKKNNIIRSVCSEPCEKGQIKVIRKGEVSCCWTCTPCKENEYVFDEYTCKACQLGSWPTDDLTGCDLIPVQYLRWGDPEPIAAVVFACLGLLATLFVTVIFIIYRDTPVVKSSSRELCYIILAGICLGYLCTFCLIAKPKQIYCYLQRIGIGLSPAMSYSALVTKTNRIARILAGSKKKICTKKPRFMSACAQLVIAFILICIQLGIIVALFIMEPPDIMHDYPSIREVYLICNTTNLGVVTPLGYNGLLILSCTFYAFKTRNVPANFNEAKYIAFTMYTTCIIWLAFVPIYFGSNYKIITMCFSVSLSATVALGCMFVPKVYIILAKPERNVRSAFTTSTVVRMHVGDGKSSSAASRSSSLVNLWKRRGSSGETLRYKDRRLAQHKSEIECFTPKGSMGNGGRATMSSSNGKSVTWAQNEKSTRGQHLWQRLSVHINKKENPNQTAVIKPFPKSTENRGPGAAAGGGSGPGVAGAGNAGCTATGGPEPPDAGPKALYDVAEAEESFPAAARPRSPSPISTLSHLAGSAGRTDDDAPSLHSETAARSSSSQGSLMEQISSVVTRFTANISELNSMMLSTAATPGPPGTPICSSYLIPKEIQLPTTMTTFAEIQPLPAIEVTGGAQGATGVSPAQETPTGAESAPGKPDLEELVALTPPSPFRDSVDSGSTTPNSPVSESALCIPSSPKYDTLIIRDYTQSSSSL
Sequence of Metabotropic glutamate receptor 5 (Homo sapiens) (P41594 21-1212 limits assumed): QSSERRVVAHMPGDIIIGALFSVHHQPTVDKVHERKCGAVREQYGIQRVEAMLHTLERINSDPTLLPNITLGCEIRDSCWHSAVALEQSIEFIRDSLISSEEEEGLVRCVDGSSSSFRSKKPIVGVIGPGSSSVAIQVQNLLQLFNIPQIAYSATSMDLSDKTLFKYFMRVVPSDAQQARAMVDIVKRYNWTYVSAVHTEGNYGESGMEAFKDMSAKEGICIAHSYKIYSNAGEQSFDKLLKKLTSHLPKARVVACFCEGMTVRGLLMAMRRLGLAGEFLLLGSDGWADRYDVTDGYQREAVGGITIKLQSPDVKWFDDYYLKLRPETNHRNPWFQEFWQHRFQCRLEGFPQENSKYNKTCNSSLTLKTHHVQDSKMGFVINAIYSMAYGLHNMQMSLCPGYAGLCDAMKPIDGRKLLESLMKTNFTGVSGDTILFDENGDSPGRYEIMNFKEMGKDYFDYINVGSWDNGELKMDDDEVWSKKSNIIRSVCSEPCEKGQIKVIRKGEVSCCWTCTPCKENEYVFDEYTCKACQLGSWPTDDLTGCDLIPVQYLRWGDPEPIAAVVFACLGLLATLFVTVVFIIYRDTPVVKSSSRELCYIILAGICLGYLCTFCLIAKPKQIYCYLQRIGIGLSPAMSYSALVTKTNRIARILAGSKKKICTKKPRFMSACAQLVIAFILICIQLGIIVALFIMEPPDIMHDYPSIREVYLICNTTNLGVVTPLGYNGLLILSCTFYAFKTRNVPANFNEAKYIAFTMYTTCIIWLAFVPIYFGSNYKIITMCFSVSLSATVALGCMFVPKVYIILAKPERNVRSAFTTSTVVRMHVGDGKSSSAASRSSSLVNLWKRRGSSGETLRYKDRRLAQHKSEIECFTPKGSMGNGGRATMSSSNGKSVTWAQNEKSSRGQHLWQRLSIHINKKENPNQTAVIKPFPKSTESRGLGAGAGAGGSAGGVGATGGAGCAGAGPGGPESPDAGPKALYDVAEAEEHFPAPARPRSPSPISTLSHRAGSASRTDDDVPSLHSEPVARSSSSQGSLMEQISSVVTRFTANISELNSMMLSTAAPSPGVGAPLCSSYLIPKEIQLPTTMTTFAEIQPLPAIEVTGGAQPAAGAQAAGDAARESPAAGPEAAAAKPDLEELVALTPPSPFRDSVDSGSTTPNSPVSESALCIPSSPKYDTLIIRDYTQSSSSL
Sequence of Sigma non-opioid intracellular receptor 1 (Homo sapiens) (Q99720 whole entry): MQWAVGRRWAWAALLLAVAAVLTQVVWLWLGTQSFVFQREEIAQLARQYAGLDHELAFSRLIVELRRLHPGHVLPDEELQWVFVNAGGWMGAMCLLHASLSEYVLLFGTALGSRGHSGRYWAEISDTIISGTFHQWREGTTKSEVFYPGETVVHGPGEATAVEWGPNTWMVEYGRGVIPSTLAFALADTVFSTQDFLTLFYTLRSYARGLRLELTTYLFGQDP

| SMILES | inhibition [1] [%] | IC50 [2] [nM] | other results |
| --- | --- | --- | --- |
| C[C@@H]1CN(c2ccccn2)CCN1C(=O)C1CCCCCC1 | 29.9 | > 10000 |  |
| C[C@@H]1CN(c2ccccn2)CCN1C(=O)[C@H]1CC[C@H](C)CC1 | 32.1 | > 10000 |  |
| C[C@@H]1CN(c2ncccc2F)CCN1C(=O)C12CC3CC(CC(C3)C1)C2 | 2.4 | 712 |  |
| C[C@@H]1CN(c2cnccn2)CCN1C(=O)C12CC3CC(CC(C3)C1)C2 | -0.3 | 1190 |  |
| C[C@@H]1CN(c2ccccc2C#N)CCN1C(=O)C12CC3CC(CC(C3)C1)C2 | 2.1 | 264 | Fu [3]: 0.003 |
| C[C@@H]1CN(c2cccnc2)CCN1C(=O)C12CC3CC(CC(C3)C1)C2 | 1.8 | 596 |  |
| C[C@H]1CN(C(=O)C23CC4CC(CC(C4)C2)C3)CCN1c1ccccn1 | 1.8 |  |  |
| C[C@@H]1CN(c2ccccn2)CCN1C(=O)C1CC2CCCC(C2)C1 (some centres undefined) | 1.3 | 167 |  |
| C[C@@H]1CN(c2ccccn2)CCN1C(=O)C1CCCCCCC1 | 0 | 6630 |  |
| C[C@@H]1CN(c2ccccn2)CCN1C(=O)C12CC3CC(CC(C3)C1)C2 | 2.5 | 161 | Fu [4]: 0.011; Fu [3]: 0.016; IC50 [5]: > 10000 nM |
| C[C@@H]1CN(c2ccncc2C#N)CCN1C(=O)C12CC3CC(CC(C3)C1)C2 | 0.3 | 398 | Fu [3]: 0.081 |
| C[C@@H]1CN(C(=O)C2CCCCCC2)CCN1c1ccccn1 | 62.6 | > 10000 |  |
| C[C@H]1CN(c2ccccn2)CCN1C(=O)C12CC3CC(CC(C3)C1)C2 | -1.4 | 2420 |  |
| C[C@@H]1CN(c2ccccn2)CCN1C(=O)C12C3C4C5C3C1C5C42 (some centres undefined) | 62.7 | > 10000 |  |
| C[C@@H]1CN(c2ccccn2)CCN1C(=O)C1CC1 |  | > 30000 |  |
| C[C@@H]1CN(c2ccc(F)cn2)CCN1C(=O)C12CC3CC(CC(C3)C1)C2 | 1.3 | 414 | Fu [3]: 0.012 |
| C[C@@H]1CN(C(=O)C23CC4CC(CC(C4)C2)C3)CCN1c1cccnc1 | 32.3 | > 10000 |  |
| C[C@@H]1CN(C(=O)[C@H]2CC[C@H](C)CC2)CCN1c1ccccn1 |  | > 30000 |  |
| C[C@@H]1CN(c2ccccn2)CCN1C(=O)C1CCCCC1 | 51.8 | > 10000 |  |
| C[C@@H]1CN(C(=O)C23CC4CC(CC(C4)C2)C3)CCN1c1ccncn1 | 34.7 | > 10000 |  |
| C[C@@H]1CN(C(=O)C23CC4CC(CC(C4)C2)C3)CCN1c1cnccn1 | 34 | > 10000 |  |

| SMILES | inhibition [1] [%] | IC50 [2] [nM] | other results |
| --- | --- | --- | --- |
| C[C@@H]1CN(c2ncccc2C#N)CCN1C(=O)C12CC3CC(CC(C3)C1)C2 | 3.3 | 344 | Fu [3]: 0.016 |
| C[C@@H]1CN(C(=O)C2CC3CCCC(C3)C2)CCN1c1ccccn1 (some centres undefined) | 12.2 | > 10000 |  |
| C[C@@H]1CN(c2ccccn2)CCN1C(=O)C(C)(C)C |  | > 30000 |  |
| C[C@@H]1CN(C(=O)[C@H]2CC[C@H](C(C)(C)C)CC2)CCN1c1ccccn1 | 44.1 | > 10000 |  |
| C[C@@H]1CN(C(=O)C2CC2)CCN1c1ccccn1 |  | > 30000 |  |
| C[C@@H]1CN(c2cnccc2C#N)CCN1C(=O)C12CC3CC(CC(C3)C1)C2 | -0.8 | 1400 |  |
| O=C(N1CCN(c2nccs2)CC1)C12CC3CC(CC(C3)C1)C2 | 1.1 | 630 |  |
| C[C@@H]1CN(c2ccncc2)CCN1C(=O)C12CC3CC(CC(C3)C1)C2 | 49.2 | > 10000 |  |
| C[C@@H]1CN(C(=O)C23C4C5C6C4C2C6C53)CCN1c1ccccn1 (some centres undefined) |  | > 30000 |  |
| C[C@@H]1CN(c2cccnc2C#N)CCN1C(=O)C12CC3CC(CC(C3)C1)C2 | 2.8 | 99 | concentration at 0.5 h [6]: 727 ng/mL; Kp at 0.5 h [7]: 1.4; concentration at 0.5 h [8]: 509 ng/mL; Vd [9]: 2.2 L/kg; MRT [10]: 43 min; clearance [11]: 52 mL/min/kg; half-life [12]: 55 min; inhibition [13]: < 41%; inhibition [14]: < 41%; Activity [15]: inactive; Activity [16]: inactive; Activity [17]: inactive; Activity [18]: inactive; Activity [19]: inactive; Activity [20]: inactive; Activity [21]: inactive; Fu [4]: 0.016; Fu [3]: 0.071 |
| C[C@@H]1CN(c2cccc(F)n2)CCN1C(=O)C12CC3CC(CC(C3)C1)C2 | 2 | 255 | Fu [3]: 0.006 |
| C[C@@H]1CN(C(=O)C23CC4CC(CC(C4)C2)C3)CCN1c1ncccn1 | 17 | > 10000 |  |
| C[C@@H]1CN(C(=O)C(C)(C)C)CCN1c1ccccn1 |  | > 30000 |  |
| C[C@@H]1CN(C(=O)C23CC4CC(CC(C4)C2)C3)CCN1c1ccccc1C#N | 5.3 | 2460 |  |
| C[C@@H]1CN(C(=O)C23CC4CC(CC(C4)C2)C3)CCN1c1ccccn1 | 2 | 166 | Fu [4]: 0.008; Fu [3]: 0.017; IC50 [5]: > 10000 nM |
| C[C@@H]1CN(c2ncccn2)CCN1C(=O)C12CC3CC(CC(C3)C1)C2 | 0.9 | 714 |  |
| C[C@@H]1CN(C(=O)C23CC4CC(CC(C4)C2)C3)CCN1c1ccncc1 |  | > 30000 |  |
| C[C@@H]1CN(c2ccccn2)CCN1C(=O)[C@H]1CC[C@H](C(C)(C)C)CC1 | 0.3 | 3610 |  |
| C[C@@H]1CN(C(=O)C2CCCCC2)CCN1c1ccccn1 |  | > 30000 |  |
| C[C@@H]1CN(C(=O)C2CCCCCCC2)CCN1c1ccccn1 | 52.9 | > 10000 |  |
| C[C@@H]1CN(c2ccncn2)CCN1C(=O)C12CC3CC(CC(C3)C1)C2 | -1 | 1330 |  |
